From PubChem
LMPTP block = LMPTP phosphatase inhibitors, primary screen, biochemical, fluorescence intensity, uHTS; Low molecular weight phosphotyrosine protein phosphatase (Homo sapiens), P24666; recombinant LMPTP-A, OMFP fluorogenic substrate; inhibition, % at 20 µM; 360,000 tested, 0.22% active; AID 651560, 2012;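 active = compounds that cut the enzyme signal by at least half of the control window in the single-dose screen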;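 also: plate controls were DMSO wells with enzyme plus substrate for no effect and substrate without enzyme for full effect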
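Assay system: LMPTP-A, protein tyrosine phosphatase of low molecular weight / Medium: pH 6.0 Bis-Tris buffer with DTT and Triton X-100 / Schedule: 50 min enzyme reaction at room temperature, protected from light / Measured by: endpoint fluorescence intensity from OMFP dephosphorylation / Read-out basis: % inhibition relative to no-enzyme and uninhibited control wells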
PP5 inh = PP5 phosphatase inhibitors, primary screen, biochemical, fluorescence | Serine/threonine-protein phosphatase 5 (Homo sapiens), P53041 | purified PP5c, OMFP substrate fluorescence | inhibition, % at 6.7 µM | 320,000 tested, 0.18% active;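 active = inhibition above the campaign's mean inhibition across all tested compounds plus 3 SD, cut at about 9.5% in these data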;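 also: 0% = DMSO only and 100% = 100 µM cantharidin control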
Scp-1 inhibitor = Scp-1 phosphatase inhibitors, primary screen, biochemical, colorimetric, uHTS; inhibition, % at 20 µM; Recombinant Scp1, phosphopeptide, malachite green phosphate absorbance; Carboxy-terminal domain RNA polymerase II polypeptide A small phosphatase 1 (Homo …; 340,000 tested, 0.88% active;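 active = inhibition above about 50% at 20 µM, limit read from the data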;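 also: plate controls were DMSO wells with enzyme for no effect and wells lacking enzyme for full effect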
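Test system: SCP-1 phosphatase catalytic domain, residues 76-261; measured by: colorimetric phosphate reagent with accelerator and stabiliser, absorbance at 630 nm; timing: enzyme reaction 45 min at room temperature, colour 5 min, stabilisation 30 min; also added: Phosphorylated 17-residue peptide substrate; compound dosing: one concentration, 20 µM, with 1.0% DMSO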
PP1 counter = PP1-alpha phosphatase inhibitors, primary screen, counter-screen for PP5 inhibitor project, biochemical, fluorescence, OMFP substrate, single point. Serine/threonine-protein phosphatase PP1-alpha catalytic subunit (Homo sapiens), P62136. purified PP1alpha. inhibition, % at 6.7 µM. 320,000 tested, 0.9% active. AID 2235, 2010;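 active = inhibition above the mean inhibition of all tested compounds plus 3 SD, computed separately for each screening campaign, cut at about 15% in these data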
STEP inh = STEP phosphatase inhibitors, primary screen, biochemical, fluorescence intensity, uHTS | inhibition, % at 20 µM | recombinant STEP, OMFP fluorogenic substrate | Tyrosine-protein phosphatase non-receptor type 5 (Homo sapiens), P54829 | 360,000 tested, 0.25% active;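 active = inhibition at 20 µM, scaled per plate between control wells, above about 37%, limit read from the data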;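 also: 0% = DMSO with enzyme and substrate and 100% = substrate only without enzyme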
Target sequence (P54829 whole entry, looked up): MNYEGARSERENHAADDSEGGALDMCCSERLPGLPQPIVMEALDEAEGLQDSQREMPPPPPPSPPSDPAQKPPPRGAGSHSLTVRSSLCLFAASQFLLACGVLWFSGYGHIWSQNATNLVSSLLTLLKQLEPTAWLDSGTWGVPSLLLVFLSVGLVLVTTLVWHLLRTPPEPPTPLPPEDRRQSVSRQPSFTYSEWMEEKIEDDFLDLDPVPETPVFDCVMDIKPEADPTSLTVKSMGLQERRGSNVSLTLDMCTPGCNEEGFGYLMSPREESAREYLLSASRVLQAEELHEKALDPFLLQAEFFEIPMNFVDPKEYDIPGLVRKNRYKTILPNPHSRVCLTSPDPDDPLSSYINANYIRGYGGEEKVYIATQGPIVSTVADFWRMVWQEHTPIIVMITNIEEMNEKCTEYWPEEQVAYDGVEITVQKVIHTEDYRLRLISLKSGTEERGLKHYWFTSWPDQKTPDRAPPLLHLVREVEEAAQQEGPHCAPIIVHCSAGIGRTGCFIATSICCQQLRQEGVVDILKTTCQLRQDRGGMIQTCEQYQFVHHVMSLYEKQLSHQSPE
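System: isolated STEP enzyme; schedule: 20 min enzyme reaction at room temperature, protected from light; medium: Bis-Tris buffer pH 6.0, 2.5 mM DTT, 0.005% Tween 20; signal: fluorescence, 480/540 nm; dosing: single compound dose of 20 µM, 1% DMSO final; also added: OMFP substrate, 25 µM final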
An asterisk follows results filed as active; / = not tested or not shown. Shown are actives, neighbours in structure and some others; about 1.9% of the full set was active somewhere.

SMILES	LMPTP block	PP5 inh	Scp-1 inhibitor	PP1 counter	STEP inh
CCOC(=O)c1cc(-c2ccc(OC)cc2)n(CCC(=O)NCCN2CCC(C)CC2)c1C	-2	-2	-2	0	2
CCN1C(=NCc2ccco2)N[C@@H](c2cccc(C(F)(F)F)c2)C(C(=O)OC)=C1C	-1	/	4	/	-2
COc1cc2cc(CN(CCN3CCOCC3)C(=O)Nc3ccc(F)cc3)c(=O)[nH]c2cc1OC	1	-2	-1	1	1
O=C(O)CCNc1cc(N2CCN(C(=O)c3ccco3)CC2)c2noc3c2c1C(=O)c1ccccc1-3	11	7	81*	12	41*
CCOC(=O)Cc1csc(NC(=O)/C=C\c2ccccc2Cl)n1	1	4	-11	-1	0
CCC(=O)NC(c1ccc(OC)cc1)c1cc(Cl)c2cccnc2c1O (stereo not drawn)	3	0	-4	16*	6
CCN(CC)c1ccc(N=CN2CCOCC2)cc1	0	0	3	0	-1
CC1CCN(c2nc(/C=C/c3ccccc3)nc3ccccc23)CC1	18	-1	18	0	3
Cn1ccnc1SCC(=O)Nc1cccc(O)c1	-1	0	5	0	-3
COc1ccc(C2C(C#N)=C3NC(=O)c4c(sc5c4CCCCC5)N3C3=C2C(=O)CC(C)(C)C3)cc1 (stereo not drawn)	4	1	-1	16*	7
O=C(/C=C/c1ccccc1)NC(NC(=S)Nc1ccc(Cl)cc1)C(Cl)(Cl)Cl (stereo not drawn)	1	2	-10	3	0
CC(CCC(C)C(C)(C)C)[C@@H]1CC[C@H]2C3C[C@H](OS(O)(=S)=S)[C@H]4C[C@H](OS(O)(=S)=S)[C@@H](OS(O)(=S)=S)C[C@]4(C)[C@H]3CC[C@]12C (stereo partly drawn) (tested in a mixture with another compound)	81*	/	25	/	31
C=CCC[C@@H](Cc1ccc(F)cc1)C(=O)OCCNC(=O)[C@@H](CC=C)CC(=O)N[C@H](CO)Cc1ccccc1	-2	/	-11	/	-2
COc1ccc(C(C[N+](=O)[O-])c2c(-c3ccccc3)cc3ccccn23)c(OC)c1 (stereo not drawn)	2	-3	-4	17*	-2
CCn1cc(C(=O)O)c(=O)c2cc(F)c(N3CCN(C(=S)NC(=O)c4cc(OC)cc(OC)c4)CC3)cc21	63*	1	7	11	5
O=C(O)c1ccc(-n2cccc2/C=C2/SC(=O)N(CC(=O)N3CCCC3)C2=O)cc1	18	3	76*	5	93*
CCn1cc(C(=O)O)c(=O)c2cc(F)c(N3CCN(C(=S)NC(=O)c4ccccc4Cl)CC3)cc21	63*	1	-11	-1	6
COC(=O)c1c(NC(=O)C2C3CCC(C3)C2C(=O)O)sc2c1CCCCC2 (stereo not drawn)	2	-1	-7	-4	4
O=S(=O)(c1ccc(F)cc1)N1CCN(c2nc(-c3cccnc3)nc3ccccc23)CC1	4	2	5	17*	2
C=CCNC(=O)c1c(Cl)nc(C)c([N+](=O)[O-])c1C	-2	0	-9	-1	-1
Cc1ccc(Oc2nc(CN3CCOCC3)nc3sc4c(c23)CCC(C)C4)cc1 (stereo not drawn)	3	-7	2	-5	-1
CCN(CC)C(=O)c1ncn(C)c1C(=O)N(CC)CC	-1	/	92*	/	0
Clc1ccc(-c2nnc3sc(-c4ccc(Br)o4)nn23)cc1	-1	0	-4	1	4
Cc1cc2c(N)cccc2nn1	93*	0	60*	1	75*
C=CCn1c(SCC(=O)O)nc2sc(CC)cc2c1=O	0	1	-9	4	0
SMILES	LMPTP block	PP5 inh	Scp-1 inhibitor	PP1 counter	STEP inh
COc1ccc(Cl)cc1C(Nc1cccnc1)c1ccc2cccnc2c1O (stereo not drawn)	2	-1	-5	17*	0
Cc1ccc(-n2c(SCC(=O)Nc3nccs3)nc3c(c2=O)SCC3)cc1	1	1	-11	-4	-6
CC(=O)OCC1=C(C(=O)O)N2C(=O)C(NC(=O)COc3ccc(F)cc3)C2SC1 (stereo not drawn)	0	/	54*	/	4
O=C1C2C(C(=O)N1CCc1ccccc1)C1C=CC2C12CC2 (stereo not drawn)	0	2	-13	0	-1
O=C(COc1ccc(/C=N/NC(=O)c2cc3ccccc3o2)cc1Br)Nc1ccccc1	29	1	83*	2	64*
COc1ccc2oc(C(=O)NC(C)(C)C)c(C)c2c1	-1	1	3	1	0
CN(C)c1ccc(C=c2c3cc([N+](=O)[O-])ccc3n3c2cc(-c2ccccc2)[n+]3C)cc1	68*	/	4	/	9
C#CC(c1ccccc1)(c1ccccc1)n1ccnc1	-1	/	/	/	-3
Cc1noc(C)c1COc1ccc(C(=O)Nc2ccccc2)cc1	3	1	-4	-2	2
COc1ccc(NC2CCCN(C(=O)c3cccnc3)C2)cc1 (stereo not drawn)	1	1	-7	-1	2
CSc1ccc(CCNS(=O)(=O)c2ccc3c(c2)C(C)(C)C(=O)N3C)cc1	0	0	-9	-4	0
COc1ccc(C2CC(c3ccc(Br)cc3)=NN2C(=O)CN2CCCC2)cc1 (stereo not drawn)	4	1	-10	7	0
O=C(COc1cccc2cccnc12)NCc1cccs1	6	-2	4	-3	4
O=C(O)CC1C(=O)OCN1C(=O)OCc1ccccc1 (stereo not drawn)	-1	0	2	3	-2
Cc1ccc(NC(=O)c2noc3c2CCC3)cc1C	9	/	78*	/	12
Cc1cccc(Cl)c1NC(=O)N1CCN(c2ccnc3cc(Cl)ccc23)CC1	1	3	-3	-4	-2
NS(=O)(=O)c1ccc(CCNC(=O)c2cc3ccccc3s2)cc1	1	-7	58*	7	6
CN(Cc1ccncn1)C(=O)CC1C(=O)NCCN1Cc1cccc(Oc2ccccc2)c1 (stereo not drawn)	0	1	-6	0	-1
COc1ccc(C(=O)Nc2cccc(-c3ccc4nncn4n3)c2)cc1OC	0	2	-8	-3	-1
CC(C)N=C(N)N=C(N)Nc1ccc(Cl)cc1	-1	3	-14	1	0
Cc1ccc(-c2ccc(S(=O)(=O)Nc3cccnc3)cc2)cc1	2	2	1	16*	-1
O=C(O)c1ccccc1NS(=O)(=O)c1ccc(NN=Cc2cccc(Cl)c2)c([N+](=O)[O-])c1	83*	/	-13	/	7
CCCc1nc2ccccc2c(C(=O)OCC(=O)NC2CC2)c1CC	-1	/	-33	/	2
O=C(CCN1C(=O)/C(=C\c2ccco2)SC1=S)Nc1ccc(C(=O)O)c(O)c1	23	1	80*	6	43*
CC1(C)CC(=O)C2=C(C1)NC(Nc1nc3ccccc3o1)=NC2c1ccccn1 (stereo not drawn)	-1	0	-12	-1	-4
O=C(O)c1cccc2c(-c3ccccc3)c(-c3ccccc3)[nH]c12	6	2	-7	15*	-3
Cc1ccc(-n2cccn2)c(CN2CCC(CO)(CCc3ccccc3)CC2)c1	-3	/	1	/	-4
C/C(=N/NC(=O)c1cc(O)c(O)c(O)c1)c1ccc([N+](=O)[O-])cc1	10	/	50*	/	1
CN(C)c1ccc(Nc2nc(N)c3ccccc3n2)cc1	6	1	5	2	1
